This is an account of results in ChEMBL document CHEMBL4024751, “Hit-to-Lead Optimization and Discovery of 5-((5-([1,1'-Biphenyl]-4-yl)-6-chloro-1H-benzo[d]imidazol-2-yl)oxy)-2-methylbenzoic Acid (MK-3903): A Novel Class of Benzimidazole-Based Activators of AMP-Activated Protein Kinase” (J Med Chem, 2017).

The target of one data set is AMPK alpha2/beta1/gamma1 (Homo sapiens, UniProt P54619+P54646+Q9Y478). The data set can be described thus: Agonist activity at human recombinant phosphorylated AMPK complex 7 alpha2/beta1/gamma1 expressed in baculovirus infected Sf21 cells assessed as phosphorylation of 5-FAM-labeled SAMS substrate preincubated for 30 mins in presence of AMPK activator followed by substrate addition measured after 60 mins. The essentials:
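Recombinant phosphorylated human AMPK complex; agonist tested as a 10-point titration up to 50 μM (∼2 nM to 50 μM in some series, ∼0.8 nM to 16 μM in others). EC50 is the average of at least two experiments. Percent maximum activation is the highest activation seen over the titration range, or the level at 50 μM.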

Data set [1] addresses T1, AMPK alpha2/beta1/gamma1 (Homo sapiens) (UniProt P54646+P54619+Q9Y478). Put plainly: Agonist activity at human recombinant phosphorylated AMPK complex 7 alpha2/beta1/gamma1 expressed in baculovirus infected Sf21 cells assessed as phosphorylation of 5-FAM-labeled SAMS substrate at 0.0008 to 16 uM preincubated for 30 mins in presence of AMPK activator followed by substrate addition measured after 60 mins relative to AMP. The essentials:
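Recombinant human pAMPK7 was titrated at 10 points over about 0.8 nM to 16 μM. EC50 is the average of at least two experiments. Percent maximum activation is the highest activation seen within that range.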

Data set [2] has as its target T1, AMPK alpha2/beta1/gamma1 (Homo sapiens). The data set can be described thus: Agonist activity at human recombinant phosphorylated AMPK complex 7 alpha2/beta1/gamma1 expressed in baculovirus infected Sf21 cells assessed as phosphorylation of 5-FAM-labeled SAMS substrate at 50 uM preincubated for 30 mins in presence of AMPK activator followed by substrate addition measured after 60 mins relative to AMP. Put shortly:
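Activation of pAMPK7 is reported as percent activation at 50 μM, taken from 10-point titrations and averaged over at least two experiments.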

The target is the same in data set [3]. Put plainly: Agonist activity at human recombinant phosphorylated AMPK complex 7 alpha2/beta1/gamma1 expressed in baculovirus infected Sf21 cells assessed as phosphorylation of 5-FAM-labeled SAMS substrate at 0.002 to 50 uM preincubated for 30 mins in presence of AMPK activator followed by substrate addition measured after 60 mins relative to AMP. Put shortly:
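Recombinant human pAMPK complexes were titrated at 10 points over about 2 nM to 50 μM. EC50 is the average of at least two experiments. %max is the highest activation seen within that range.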

Data set [4] is described as follows: Terminal half life in C57BL/6 mouse by LC-MS/MS analysis. The format is ADME. To be noted: in vivo, read-out: beta t1/2 (converted). Put shortly: (§1)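 C57BL/6 mice were dosed 2 mg/kg IV and 10 mg/kg PO. Reported parameters: plasma clearance, Vdss, terminal t1/2, Cmax, tmax and oral bioavailability F. AUCN is the plasma AUC after PO dosing normalized to dose.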

A short description of data set [5]: Plasma clearance in C57BL/6 mouse by LC-MS/MS analysis. The format is ADME. Put shortly:
as §1

Data set [6] is described as follows: Volume of distribution at steady state in BCRP knockout mouse by LC-MS/MS analysis. In kind it is ADME. As to conditions: in vivo, read-out: Vdss.
A short description of data set [7]: Terminal half life in BCRP knockout mouse by LC-MS/MS analysis. In kind it is ADME. To be noted: in vivo, read-out: beta t1/2 (converted).
The nature of data set [8]: Plasma clearance in BCRP knockout mouse by LC-MS/MS analysis. The format is ADME.
Data set [9] has as its system Mus musculus. Put plainly: In vivo agonist activity at AMPK C57BL/6 mouse assessed as inhibition of de novo lipogenesis at 100 mg/kg, po administered via gavage. In kind it is functional. As to conditions: C57BL/6, po.
The subject of data set [10] is Mus musculus. The data set can be described thus: In vivo agonist activity at AMPK in C57BL/6 mouse assessed as inhibition of de novo lipogenesis at 30 mg/kg, ip. In kind it is functional. To be noted: C57BL/6, ip.
The nature of data set [11]: Volume of distribution at steady state in C57BL/6 mouse by LC-MS/MS analysis. In kind it is ADME. As to conditions: in vivo, read-out: Vdss. The essentials:
as §1

The test system of data set [12] is Mus musculus. Put plainly: Dose normalized AUC in po dosed C57BL/6 mouse administered via gavage by LC-MS/MS analysis. The format is ADME, organism-based. To be noted: in vivo. The essentials:
as §1

Data set [13] can be described thus: Oral bioavailability in C57BL/6 mouse by LC-MS/MS analysis. The format is ADME, organism-based. As to conditions: in vivo. Put shortly:
as §1

The nature of data set [14]: Apparent permeability of compound in pig LLC-PK1 cells by HPLC analysis. In kind it is ADME, cell-based, Sus scrofa. To be noted: llc-pk1. Put shortly: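 LLC-PK1 monolayer on polycarbonate filter. Compound in HBSS added to the apical or basolateral side. Both sides sampled at end of incubation and quantified by HPLC. Papp is the mean of A→B and B→A values.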
Data set [15] deals with Mus musculus. The data set can be described thus: Dose normalized AUC in BCRP knockout mouse administered through oral gavage by LC-MS/MS analysis. In kind it is ADME. As to conditions: in vivo.
Data set [16] can be described thus: Oral bioavailability in BCRP knockout mouse by LC-MS/MS analysis. The format is ADME, organism-based. As to conditions: in vivo.

The structures appear in SMILES notation.

Chain of AMPK alpha2/beta1/gamma1 (P54646 whole entry): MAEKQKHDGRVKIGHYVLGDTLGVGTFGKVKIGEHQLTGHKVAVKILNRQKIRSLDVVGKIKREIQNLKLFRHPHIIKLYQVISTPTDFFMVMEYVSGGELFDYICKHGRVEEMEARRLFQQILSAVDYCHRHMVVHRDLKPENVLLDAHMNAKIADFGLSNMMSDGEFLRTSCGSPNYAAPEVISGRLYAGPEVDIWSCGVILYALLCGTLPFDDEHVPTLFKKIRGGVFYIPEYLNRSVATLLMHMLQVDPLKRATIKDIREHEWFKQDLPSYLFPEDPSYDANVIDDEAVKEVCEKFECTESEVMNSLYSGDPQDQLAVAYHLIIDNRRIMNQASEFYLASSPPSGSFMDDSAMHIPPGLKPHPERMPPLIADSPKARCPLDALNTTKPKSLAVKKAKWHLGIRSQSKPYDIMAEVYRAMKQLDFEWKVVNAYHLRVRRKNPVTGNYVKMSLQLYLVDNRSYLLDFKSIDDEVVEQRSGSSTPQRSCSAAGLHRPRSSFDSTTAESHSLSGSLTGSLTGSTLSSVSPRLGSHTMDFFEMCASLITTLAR
Chain of AMPK alpha2/beta1/gamma1 (P54619 whole entry): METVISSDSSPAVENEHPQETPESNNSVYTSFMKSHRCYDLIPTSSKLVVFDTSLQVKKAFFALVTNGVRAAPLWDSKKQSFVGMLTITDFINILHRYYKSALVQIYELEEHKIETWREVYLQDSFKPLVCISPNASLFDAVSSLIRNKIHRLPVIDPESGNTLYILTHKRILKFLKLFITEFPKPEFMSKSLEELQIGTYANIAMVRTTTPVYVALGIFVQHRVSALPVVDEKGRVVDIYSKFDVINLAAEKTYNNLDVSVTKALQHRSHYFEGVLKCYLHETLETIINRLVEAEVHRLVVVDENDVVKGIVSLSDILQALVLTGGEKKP
Chain of AMPK alpha2/beta1/gamma1 (Q9Y478 whole entry): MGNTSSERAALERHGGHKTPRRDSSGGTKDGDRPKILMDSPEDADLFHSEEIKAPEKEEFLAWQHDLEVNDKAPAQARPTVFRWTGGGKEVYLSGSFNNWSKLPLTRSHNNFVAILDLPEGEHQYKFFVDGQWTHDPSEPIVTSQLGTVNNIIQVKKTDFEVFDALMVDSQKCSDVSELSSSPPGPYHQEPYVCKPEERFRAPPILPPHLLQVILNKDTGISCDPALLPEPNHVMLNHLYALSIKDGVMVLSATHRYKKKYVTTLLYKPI
T1 sequence (P54619 whole entry partner): as the sequence (P54619 whole entry) above
T1 sequence (P54646 whole entry): as the sequence (P54646 whole entry) above
T1 sequence (Q9Y478 2-270 partner limits assumed): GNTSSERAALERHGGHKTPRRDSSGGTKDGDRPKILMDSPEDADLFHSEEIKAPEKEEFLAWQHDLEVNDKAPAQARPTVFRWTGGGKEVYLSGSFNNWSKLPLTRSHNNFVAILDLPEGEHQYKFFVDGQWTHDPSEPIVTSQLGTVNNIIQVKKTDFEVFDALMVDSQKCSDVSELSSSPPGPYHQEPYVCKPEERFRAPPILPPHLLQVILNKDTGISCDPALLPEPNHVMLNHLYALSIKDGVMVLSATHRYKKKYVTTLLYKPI

On to `O=C(O)c1cc(Oc2nc3cc(C#Cc4ccccc4)c(Cl)cc3[nH]2)ccc1Cl`, for which the concentration for a half-maximal effect (EC50) on AMPK alpha2/beta1/gamma1 was 15 nM. The %max in [1] was determined as 250%.

With `Cc1ccc(Oc2nc3cc(C#Cc4ccccc4)c(Cl)cc3[nH]2)cc1C(=O)O`, at AMPK alpha2/beta1/gamma1, the EC50 stood at 7 nM. Further, the %max in [1] worked out at 240%.

As to `O=C(O)c1cccc(-c2nc3cc(Cl)c(Cl)cc3[nH]2)c1`, the %max in [2] worked out at 10%.

With `O=C(O)c1ccc(Sc2nc3cc(Cl)c(Cl)cc3[nH]2)cc1`, the %max in [2] is 35%.

As to `O=C(O)CCc1nc2cc(Cl)c(Cl)cc2[nH]1`, in data set [2], the %max worked out at 78%. Besides, the EC50 on AMPK alpha2/beta1/gamma1 was determined as 36000 nM.

With `O=C(O)CCSc1nc2cc(Cl)c(Cl)cc2[nH]1`, the %max in [2] was determined as 130%. The half-maximal effective concentration (EC50) on AMPK alpha2/beta1/gamma1 amounted to 8500 nM.

In the case of `O=C(O)CCc1nc2cc(Cl)c(-c3ccccc3)cc2[nH]1`, the %max in data set [2] turned out to be 130%. Also, the half-maximal effective concentration (EC50) on AMPK alpha2/beta1/gamma1 was found to be 8000 nM.

For the compound `Cc1cc2nc(CCC(=O)O)[nH]c2cc1C`, the %max in data set [2] came to 19%.

Regarding `O=C(O)c1cc(Oc2nc3cc(-c4ccc(-c5ccccc5)cc4)c(Cl)cc3[nH]2)ccc1Cl`, the half-maximal effective concentration (EC50) on AMPK alpha2/beta1/gamma1 is 32 nM. Further, in data set [1], the %max came out at 310%.

`O=C(O)CCc1nc2cc(Cl)ccc2[nH]1`: the %max in data set [2] is 41%.

Regarding `O=C(O)c1cccc(Oc2nc3cc(-c4ccc(-c5ccccc5)cc4)c(Cl)cc3[nH]2)c1`, the half-maximal effective concentration (EC50) on AMPK alpha2/beta1/gamma1 was determined as 61 nM. The %max in data set [1] came out at 260%.

`O=C(O)c1ccccc1Sc1nc2cc(Cl)c(Cl)cc2[nH]1`: the %max in data set [2] is 130%. Besides, the EC50 on AMPK alpha2/beta1/gamma1 was found to be 8100 nM.

In the case of `O=C(O)CSc1nc2cc(Cl)c(Cl)cc2[nH]1`, in data set [2], the %max was 130%. Further, the concentration giving a half-maximal response (EC50) on AMPK alpha2/beta1/gamma1 was 4000 nM.

Regarding `O=C(O)c1ccccc1-c1nc2cc(Cl)c(Cl)cc2[nH]1`, the %max in data set [2] was 6%.

Consider `Cc1ccc(Oc2nc3cc(-c4ccc5c(ccn5C)c4)c(Cl)cc3[nH]2)cc1C(=O)O`, for which the EC50 on AMPK alpha2/beta1/gamma1 came out at 2 nM. In addition, the %max in [1] is 340%.

With `O=C(O)c1cccc(Sc2nc3cc(Cl)c(Cl)cc3[nH]2)c1`, the %max in data set [2] worked out at 150%. Moreover, the EC50 at AMPK alpha2/beta1/gamma1 came to 7400 nM.

Take `O=C(O)CCc1nc2cc(Cl)c(Br)cc2[nH]1`: the %max in [2] turned out to be 44%.

As to `O=C(O)CCc1nc2ccccc2[nH]1`, the %max in data set [2] was determined as 14%.

With `O=C(O)CC[S+]([O-])c1nc2cc(Cl)c(Cl)cc2[nH]1` (configuration not stated), the %max in data set [2] stood at 15%.

Take `Cc1ccc(Oc2nc3cc(-c4ccc(-c5ccn[nH]5)cc4)c(Cl)cc3[nH]2)cc1C(=O)O`: the EC50 on AMPK alpha2/beta1/gamma1 was found to be 11 nM. Moreover, in data set [1], the %max was 260%.

`O=C(O)c1csc(Sc2nc3cc(Cl)c(Cl)cc3[nH]2)n1`: in data set [2], the %max came out at 76%. The EC50 at AMPK alpha2/beta1/gamma1 turned out to be 2600 nM.

Take `O=C(O)c1cccc(Sc2nc3cc(-c4ccc(-c5ccccc5O)cc4)c(Cl)cc3[nH]2)c1`: on AMPK alpha2/beta1/gamma1, the half-maximal effective concentration (EC50) is 29 nM. Also, in data set [3], the %max is 100%.

With `O=C(O)Cc1cccc(Sc2nc3cc(Cl)c(Cl)cc3[nH]2)c1`, the %max in data set [2] amounted to 140%. Besides, the EC50 on AMPK alpha2/beta1/gamma1 stood at 2900 nM.

Regarding `O=C(O)CSc1nc2cc(C#Cc3ccccc3)c(Cl)cc2[nH]1`, at AMPK alpha2/beta1/gamma1, the EC50 was found to be 200 nM. The %max in [3] was found to be 320%.

Consider `Cc1ccc(Oc2nc3cc(-c4ccc(-c5ccccc5O)cc4)c(Cl)cc3[nH]2)cc1C(=O)O`, for which the 50% effective concentration (EC50) on AMPK alpha2/beta1/gamma1 worked out at 3 nM. Besides, in [1], the %max stood at 230%.

For `O=C(O)CSc1nc2cc(-c3ccc(-c4ccccc4)cc3)c(Cl)cc2[nH]1`, the half-life in data set [4] is 168 min; in [7], 648 min. For the same compound, the clearance was determined as 60 mL/min/kg in [5] and 2.9 mL/min/kg in data set [8]. For the same compound, the Vd in data set [6] stood at 2.6 L/kg; in [11], 6.7 L/kg. Further, at AMPK alpha2/beta1/gamma1, the EC50 stood at 150 nM. Also, in the data set on Mus musculus [9], the inhibition in vivo at 100 mg/kg is 20%. Besides, the inhibition in vivo at 30 mg/kg in the data set with Mus musculus [10] turned out to be 40%. The values for the AUC/dose in the data set with Mus musculus [12] and in the data set with Mus musculus [15] were 0.05 µM·kg·h/mg and 11.4 µM·kg·h/mg, respectively. For the same compound, the bioavailability in data set [13] is 7%; in data set [16], 77%. In data set [14], the Papp result is “Permeable”. Moreover, the %max in data set [3] is 260%.

Take `O=C(O)CCc1nc2cc(Cl)c(-c3ccc(-c4ccccc4)cc3)cc2[nH]1`: the %max in data set [2] came to 130%. Besides, the concentration for a half-maximal effect (EC50) on AMPK alpha2/beta1/gamma1 was 6000 nM.

Consider `COc1ccc2[nH]c(CCC(=O)O)nc2c1`, for which the %max in [2] was 14%.

For the compound `O=C(O)c1cccc(Sc2nc3cc(-c4ccc(-c5ccccc5)cc4)c(Cl)cc3[nH]2)c1`, the half-maximal effective concentration (EC50) at AMPK alpha2/beta1/gamma1 worked out at 800 nM. Further, in data set [3], the %max is 200%.

What is called EC50 is the concentration needed to bring the measured effect to its halfway point. A word on the clearance: it is the volume of plasma or blood freed of the substance per unit of time. A lower clearance goes with inefficient removal. What is called inhibition in vivo is the percentage by which the read-out fell short of the control. As a reminder, the bioavailability is dose-corrected exposure relative to a reference, in per cent. Read a low bioavailability as little systemic uptake.
